Activity calls are given as the source filed them. The rule behind the calls is not given here.
Columns and labels:
MCF7 = test: Cytotoxicity against human MCF7 cells assessed as reduction in cell viability measured after 72 hrs by MTT assay; type: functional, cell-based; settings: MCF7, 72 h
Jurkat [1] = test: Cytotoxicity against human Jurkat cells assessed as reduction in cell viability measured after 24 hrs MTT assay; type: functional, cell-based
NAMALVA [2] = test: Cytotoxicity against human NAMALVA cells assessed as reduction in cell viability measured after 72 hrs by MTT assay; type: functional, cell-based
[3] = Cytotoxicity against human HS5 cells assessed as reduction in cell viability measured after 72 hrs by MTT assay; type: ADME, cell-based; settings: HS5, 72 h
Jurkat [4] = test: Cytotoxicity against human Jurkat cells assessed as reduction in cell viability measured after 72 hrs by MTT assay; type: functional, cell-based
Jurkat [5] = test: Cytotoxicity against human Jurkat cells assessed as reduction in cell viability measured after 48 hrs MTT assay; type: functional, cell-based
HCT-116 = test: Cytotoxicity against human HCT-116 cells assessed as reduction in cell viability measured after 72 hrs by MTT assay; type: functional, cell-based; settings: HCT-116, 72 h
NAMALVA [6] = test: Effect on phosphotyrosine expression in human NAMALVA cells at IC50 measured after 48 hrs by Western blot analysis; type: functional, cell-based
[7] = Selectivity index, ratio of IC50 for human HS5 cells to IC50 for human Jurkat cells
[8] = Selectivity ratio of IC50 for human HCT-116 cells to IC50 for human NAMALVA cells; type: functional
Jurkat [9] = test: Cytotoxicity against human Jurkat cells assessed as reduction in cell proliferation at IC50 measured after 48 hrs by Ki-67 staining based fluorescence assay; type: functional
Outline: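 Ki-67 stained per kit instructions; mean fluorescence intensity by flow cytometry, normalized to untreated cells; at least three independent experiments, ANOVA with Bonferroni post-test.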

Jurkat [10] = test: Induction of apoptosis in human Jurkat cells assessed as late apoptotic cells at 0.5 times IC50 measured after 48 hrs by Annexin V-FITC/7AAD staining based flow cytometry (reference value: 6.77%); type: functional
NAMALVA [11] = test: Induction of apoptosis in human NAMALVA cells assessed as viable cells at 0.5 times IC50 measured after 48 hrs by Annexin V-FITC/7AAD staining based flow cytometry (reference value: 90.4%); type: functional
[12] = Selectivity index, ratio of IC50 for human HS5 cells to IC50 for human NAMALVA cells
Jurkat [13] = test: Effect on phosphoserine expression in human Jurkat cells at IC50 measured after 48 hrs by Western blot analysis; type: functional, cell-based
Jurkat [14] = test: Effect on phosphotyrosine expression in human Jurkat cells at IC50 measured after 48 hrs by Western blot analysis; type: functional, cell-based
NAMALVA [15] = test: Induction of apoptosis in human NAMALVA cells assessed as necrotic cells at 0.5 times IC50 measured after 48 hrs by Annexin V-FITC/7AAD staining based flow cytometry (reference value: 1.05%); type: functional
Jurkat [16] = test: Cytotoxicity against human Jurkat cells assessed as reduction in cell viability MTT assay; type: functional, cell-based; settings: time 24-72 hrs, TDE = time-dependent effect
Outline: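 Jurkat cells (2 × 10^4/well) in RPMI with 10% FBS and 1% penicillin–streptomycin, exposed 24, 48 and 72 h to compound (0.0032–50 μM); 1% DMSO as negative control. MTT at 0.5 mg/mL final for 3 h, formazan dissolved in 0.1 N HCl/isopropanol. IC50 with 95% confidence intervals from sigmoidal nonlinear regression; mean ± SEM.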

NAMALVA [17] = test: Effect on phosphoserine expression in human NAMALVA cells at IC50 measured after 48 hrs by Western blot analysis; type: functional, cell-based
Jurkat [18] = test: Induction of apoptosis in human Jurkat cells assessed as early apoptotic cells at 0.5 times IC50 measured after 48 hrs by Annexin V-FITC/7AAD staining based flow cytometry (reference value: 6.05%); type: functional
[19] = biological target: T1, Histone deacetylase (Homo sapiens) (UniProt Q13547+O15379+Q9UBN7+Q92769+Q9UQL6+Q8WUI4+Q9BY41+Q96DB2+P56524+Q9UKV0+Q969S8); test: Inhibition of HDAC in human NAMALVA cells assessed as increase in gammaH2AX expression at IC50 measured after 48 hrs by Western blot analysis; type: cell-based
NAMALVA [20] = test: Induction of apoptosis in human NAMALVA cells assessed as late apoptotic cells at 0.5 times IC50 measured after 48 hrs by Annexin V-FITC/7AAD staining based flow cytometry (reference value: 3.52%); type: functional
Jurkat [21] = test: Induction of apoptosis in human Jurkat cells assessed as viable cells at 0.5 times IC50 measured after 48 hrs by Annexin V-FITC/7AAD staining based flow cytometry (reference value: 85.2%); type: functional
NAMALVA [22] = test: Induction of apoptosis in human NAMALVA cells assessed as early apoptotic cells at 0.5 times IC50 measured after 48 hrs by Annexin V-FITC/7AAD staining based flow cytometry (reference value: 5.07%); type: functional
Jurkat [23] = test: Induction of apoptosis in human Jurkat cells assessed as necrotic cells at 0.5 times IC50 measured after 48 hrs by Annexin V-FITC/7AAD staining based flow cytometry (reference value: 0.23%); type: functional
[24] = Selectivity ratio of IC50 for human HCT-116 cells to IC50 for human Jurkat cells; type: functional
[25] = biological target: T1, Histone deacetylase (Homo sapiens); test: Inhibition of HDAC in human Jurkat cells assessed as increase in gammaH2AX expression at IC50 measured after 48 hrs by Western blot analysis; type: cell-based
[26] = biological target: T2, Protein deacetylase HDAC6 (Homo sapiens) (UniProt Q9UBN7); test: Inhibition of HDAC6 in human NAMALVA cells assessed as increase in acetylated alpha-tubulin expression at IC50 measured after 48 hrs by Western blot analysis; type: cell-based
T2 sequence (whole entry): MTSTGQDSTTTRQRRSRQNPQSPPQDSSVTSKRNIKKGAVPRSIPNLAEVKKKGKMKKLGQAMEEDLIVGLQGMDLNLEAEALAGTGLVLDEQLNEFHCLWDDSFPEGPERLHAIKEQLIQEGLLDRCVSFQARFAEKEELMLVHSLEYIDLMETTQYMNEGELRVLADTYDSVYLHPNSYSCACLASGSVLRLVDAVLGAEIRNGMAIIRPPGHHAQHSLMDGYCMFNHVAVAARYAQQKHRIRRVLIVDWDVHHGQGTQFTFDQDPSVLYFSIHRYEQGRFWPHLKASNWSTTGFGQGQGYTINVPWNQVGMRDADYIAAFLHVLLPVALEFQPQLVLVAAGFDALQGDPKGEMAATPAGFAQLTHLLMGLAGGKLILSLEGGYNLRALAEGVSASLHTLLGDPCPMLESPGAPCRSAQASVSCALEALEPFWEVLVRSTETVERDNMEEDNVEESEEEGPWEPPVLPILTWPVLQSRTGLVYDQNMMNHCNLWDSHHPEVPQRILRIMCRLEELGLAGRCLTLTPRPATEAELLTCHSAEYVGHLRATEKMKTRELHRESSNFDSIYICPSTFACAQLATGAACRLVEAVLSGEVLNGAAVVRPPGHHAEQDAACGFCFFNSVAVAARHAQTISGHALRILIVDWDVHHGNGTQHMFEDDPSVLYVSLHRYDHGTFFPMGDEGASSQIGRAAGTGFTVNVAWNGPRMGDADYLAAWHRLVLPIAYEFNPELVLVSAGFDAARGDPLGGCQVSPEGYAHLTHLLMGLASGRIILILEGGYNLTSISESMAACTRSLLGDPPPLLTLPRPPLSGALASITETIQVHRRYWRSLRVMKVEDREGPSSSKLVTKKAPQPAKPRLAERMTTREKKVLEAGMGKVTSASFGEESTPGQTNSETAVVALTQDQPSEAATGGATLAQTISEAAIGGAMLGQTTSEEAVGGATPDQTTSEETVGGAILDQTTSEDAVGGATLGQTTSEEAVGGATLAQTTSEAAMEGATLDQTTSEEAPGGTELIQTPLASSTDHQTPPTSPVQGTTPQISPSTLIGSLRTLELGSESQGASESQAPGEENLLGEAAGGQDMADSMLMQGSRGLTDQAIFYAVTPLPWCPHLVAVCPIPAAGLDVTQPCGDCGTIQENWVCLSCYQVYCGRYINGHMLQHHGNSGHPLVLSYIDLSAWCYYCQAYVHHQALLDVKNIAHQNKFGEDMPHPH

[27] = biological target: T2, Protein deacetylase HDAC6 (Homo sapiens); test: Inhibition of HDAC6 in human Jurkat cells assessed as increase in acetylated alpha-tubulin expression at IC50 measured after 48 hrs by Western blot analysis; type: cell-based

Row | Compound | IC50 (MCF7) | IC50 (Jurkat [1]) | IC50 (NAMALVA [2]) | IC50 [3] | IC50 (Jurkat [4]) | IC50 (Jurkat [5]) | IC50 (HCT-116) | inhibition (NAMALVA [6]) | Ratio IC50 [7] | Ratio IC50 [8] | Activity (Jurkat [9]) | Activity (Jurkat [10]) | Activity (NAMALVA [11]) | Ratio IC50 [12] | inhibition (Jurkat [13]) | inhibition (Jurkat [14]) | Activity (NAMALVA [15]) | Activity (Jurkat [16]) | inhibition (NAMALVA [17]) | Activity (Jurkat [18]) | further results
1 | COc1cccc2c1C(=O)c1c(O)c3c(c(O)c1C2=O)C[C@@](O)(C(=O)CO)C[C@@H]3O[C@H]1C[C@H](N)[C@H](O)[C@H](C)O1 [DOXORUBICIN] | 1900 nM | 700 nM | 90 nM | 150 nM | 50 nM | 200 nM | – | – | – | – | – | – | – | – | – | – | – | – | – | – | –
2 | O=C(Nc1ccc(C(=O)NO)cc1)Nc1ccc([N+](=O)[O-])cc1 | > 50000 nM | – | 13200 nM | – | 12600 nM | – | 28400 nM | – | – | – | – | – | – | – | – | – | – | – | – | – | –
3 | O=C(/C=C/c1ccc(NC(=O)Nc2ccccc2)cc1)NO | > 50000 nM | 2700 nM | 300 nM | 1000 nM | 160 nM | 1200 nM | 6490 nM | inactive | 6 | 22 | Active | 4.39% | 81.4% | 3 | inactive | inactive | 1.05% | Tde | inactive | 7.03% | inhibition [19]: Active; Activity (NAMALVA [20]): 5.2%; Activity (Jurkat [21]): 87.4%; Activity (NAMALVA [22]): 12.4%; Activity (Jurkat [23]): 0.31%; Ratio IC50 [24]: 41; inhibition [25]: Active; inhibition [26]: Active; inhibition [27]: Active
4 | O=C(CCc1ccc(NC(=O)Nc2ccc([N+](=O)[O-])cc2)cc1)NO | > 50000 nM | – | 2500 nM | – | 810 nM | – | 6370 nM | – | – | – | – | – | – | – | – | – | – | – | – | – | –
5 | COc1ccc(NC(=O)Nc2ccc(/C=C/C(=O)NO)cc2)cc1 | > 50000 nM | 1800 nM | 460 nM | 3000 nM | 110 nM | 700 nM | 11900 nM | inactive | 27 | 26 | Active | 7.77% | 82.9% | 7 | inactive | inactive | 1.46% | Tde | inactive | 9.66% | inhibition [19]: Active; Activity (NAMALVA [20]): 5.42%; Activity (Jurkat [21]): 82.2%; Activity (NAMALVA [22]): 10.2%; Activity (Jurkat [23]): 0.39%; Ratio IC50 [24]: 108; inhibition [25]: Active; inhibition [26]: Active; inhibition [27]: Active
